In ChEMBL document CHEMBL1146258, “N6-Cycloalkyl-2-substituted adenosine derivatives as selective, high affinity adenosine A1 receptor agonists” (Bioorg Med Chem Lett, 2007) one finds Ki, Ratio Ki and Intrinsic activity data, which are given here for 12 molecules.

pKi: −log10 of the molar value.

The target of assay [1] is T1, Adenosine receptor A3 (Homo sapiens, UniProt P0DMS8).
T1 sequence (P0DMS8 whole entry): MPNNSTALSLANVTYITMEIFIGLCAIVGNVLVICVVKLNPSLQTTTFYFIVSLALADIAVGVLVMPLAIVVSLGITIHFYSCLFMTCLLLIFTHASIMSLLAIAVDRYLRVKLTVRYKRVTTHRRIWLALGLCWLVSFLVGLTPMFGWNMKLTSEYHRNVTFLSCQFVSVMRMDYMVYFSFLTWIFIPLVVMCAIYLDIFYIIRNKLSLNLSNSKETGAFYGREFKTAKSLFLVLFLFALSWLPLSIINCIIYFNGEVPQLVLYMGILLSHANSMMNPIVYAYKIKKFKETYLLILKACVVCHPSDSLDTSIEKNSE
As to the kind of experiment: Displacement of [125I]ABMECA from adenosine A3 receptor expressed in CHO cells. The assay is classed as cell-based. (In general: Loss of bound radioactivity is the signal in a displacement assay; it reports binding, not function.)

Assay [2] concerns the target Adenosine receptor A2a (Homo sapiens, UniProt P29274). As to the kind of experiment: Displacement of [3H]ZM-241385 from A2A adenosine A2A receptor expressed in HEK cells. The assay is classed as cell-based, HEK293. In short, it runs like this:
(§1)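 HEK cells expressing A2A or A2B receptor, [³H]-ZM241385 radioligand, run without GTP; Ki for the high-affinity (coupled) state. 95% confidence limits generally 15% of mean.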

The target of assay [3] is T2, Adenosine receptor A2b (Homo sapiens, UniProt P29275).
T2 sequence (P29275 whole entry): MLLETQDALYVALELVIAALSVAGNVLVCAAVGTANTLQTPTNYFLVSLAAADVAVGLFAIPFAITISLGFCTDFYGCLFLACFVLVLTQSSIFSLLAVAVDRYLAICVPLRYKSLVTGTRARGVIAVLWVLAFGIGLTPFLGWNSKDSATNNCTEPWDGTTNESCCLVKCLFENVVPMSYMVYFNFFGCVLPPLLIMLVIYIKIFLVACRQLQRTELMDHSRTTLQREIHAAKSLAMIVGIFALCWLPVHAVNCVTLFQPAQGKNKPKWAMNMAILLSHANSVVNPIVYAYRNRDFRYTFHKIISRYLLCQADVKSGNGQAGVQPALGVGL
As to the kind of experiment: Displacement of [3H]ZM241385 from adenosine A2B receptor expressed in HEK cells. It is filed as cell-based, HEK293. The essentials:
as §1

The target in assay [4] is Adenosine receptors; A1 & A3 (Homo sapiens) (UniProt P30542+P0DMS8). As to the kind of experiment: Selectivity for adenosine A1 receptor over adenosine A3 receptor. The assay is classed as protein assay. The essentials: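 Ratio of A3 Ki-High (CHO-A3 cells, [¹²⁵I]-AB-MECA, no GTP) to A1 Ki-Low (DDT membranes, [³H]-CPX, with GTPγS).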
Chain of Adenosine receptors; A1 & A3 (Homo sapiens) (P30542 whole entry, looked up, one chain of several): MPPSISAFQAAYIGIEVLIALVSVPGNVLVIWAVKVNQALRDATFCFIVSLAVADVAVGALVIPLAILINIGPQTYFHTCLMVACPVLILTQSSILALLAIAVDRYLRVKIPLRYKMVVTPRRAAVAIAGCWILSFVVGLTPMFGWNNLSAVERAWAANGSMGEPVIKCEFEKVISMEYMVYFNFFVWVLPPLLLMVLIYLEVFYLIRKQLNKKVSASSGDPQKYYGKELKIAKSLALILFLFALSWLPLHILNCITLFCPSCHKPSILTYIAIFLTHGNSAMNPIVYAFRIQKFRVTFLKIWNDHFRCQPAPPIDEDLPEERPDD
Assay [5] concerns the target Adenosine receptors; A1 & A2a (Homo sapiens) (UniProt P30542+P29274). Briefly: Selectivity for adenosine A1 receptor over adenosine A2A receptor. The assay is classed as protein assay.
In assay [6] the target is Adenosine receptor A1 (Mesocricetus auratus). As to the kind of experiment: Displacement of [3H]CPX from adenosine A1 receptor in DDT membranes.
In assay [7] the target is T3, Adenosine receptor A1 (Rattus norvegicus) (UniProt P25099).
T3 sequence (whole entry): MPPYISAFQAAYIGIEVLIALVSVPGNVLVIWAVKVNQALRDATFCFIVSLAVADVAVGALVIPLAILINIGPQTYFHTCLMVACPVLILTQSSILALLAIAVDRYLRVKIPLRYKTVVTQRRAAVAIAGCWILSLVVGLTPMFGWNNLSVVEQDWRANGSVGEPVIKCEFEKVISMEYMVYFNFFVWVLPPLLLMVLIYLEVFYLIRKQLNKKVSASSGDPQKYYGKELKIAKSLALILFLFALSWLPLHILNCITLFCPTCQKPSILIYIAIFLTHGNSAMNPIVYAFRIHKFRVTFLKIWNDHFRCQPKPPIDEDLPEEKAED
As to the kind of experiment: Agonist activity at adenosine A1 receptor in rat brain membrane assessed as stimulation of [35S]GTP-gamma-S binding relative to CPA. It is filed as functional, cell membranes. The essentials:
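Rat brain membranes; agonist-induced [³⁵S]GTPγS binding to G protein measured, with maximal stimulation by the full agonist CPA set as 100% and efficacy expressed relative to it.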

Chain of Adenosine receptor A2a (P29274 whole entry): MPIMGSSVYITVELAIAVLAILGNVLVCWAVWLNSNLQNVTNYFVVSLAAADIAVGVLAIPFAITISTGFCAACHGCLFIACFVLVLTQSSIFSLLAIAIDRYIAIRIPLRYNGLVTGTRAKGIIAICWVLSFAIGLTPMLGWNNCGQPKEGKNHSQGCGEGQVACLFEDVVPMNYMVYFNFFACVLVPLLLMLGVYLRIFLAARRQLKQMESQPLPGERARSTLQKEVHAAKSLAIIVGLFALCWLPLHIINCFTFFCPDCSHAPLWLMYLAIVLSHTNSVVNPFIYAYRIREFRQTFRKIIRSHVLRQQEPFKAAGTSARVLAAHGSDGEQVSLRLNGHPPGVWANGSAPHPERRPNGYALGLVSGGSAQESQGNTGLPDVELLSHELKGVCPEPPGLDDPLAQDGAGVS

What is called pKi is the Ki on a negative log10 scale, so that one unit is a factor of ten. Low readings indicate a large Ki, high ones a small Ki. As to `CCOC(=O)c1cnn(-c2nc(NC3CCCCC3)c3ncn([C@@H]4O[C@H](CO)[C@@H](O)[C@H]4O)c3n2)c1`, the pKi in assay [1] is 7.52; in assay [2], less than 5.30; in assay [3], less than 5.22. Further, in assay [4], the Ratio Ki was 1.
For `CNC(=O)c1cnn(-c2nc(NC3CCCC3)c3ncn([C@@H]4O[C@H](CO)[C@@H](O)[C@H]4O)c3n2)c1`, in that order: 5.85, less than 5.30, less than 5.22 and 710.
For `CCOC(=O)c1cnn(-c2nc(NC34CCC(CC3)C4)c3ncn([C@@H]4O[C@H](CO)[C@@H](O)[C@H]4O)c3n2)c1`, in that order: 6.60, less than 5.30, less than 5.22 and 83.
Take `OC[C@H]1O[C@@H](n2cnc3c(NC4CCCC4)nc(-n4cccn4)nc32)[C@H](O)[C@@H]1O`: the pKi in assay [1] was 6.98; in assay [2], less than 5.30; in assay [3], less than 5.22. Also, the Ratio Ki in assay [4] was found to be 3.
For `OC[C@H]1O[C@@H](n2cnc3c(NC45CCC(CC4)C5)nc(-n4cccn4)nc32)[C@H](O)[C@@H]1O`, in that order: 5.90, less than 5.30, less than 5.22 and 3180.
`NC(=O)c1cnn(-c2nc(NC3CCCC3)c3ncn([C@@H]4O[C@H](CO)[C@@H](O)[C@H]4O)c3n2)c1`: the pKi in assay [1] is 6.42; in assay [2] it was less than 5.30; in assay [3], less than 5.22. In addition, the Ratio Ki is 633 in assay [4] and greater than 600 in assay [5].
On to `CCNc1nc(-n2cc(-c3ccc(OC)cc3)cn2)nc2c1ncn2[C@@H]1O[C@H](CO)[C@@H](O)[C@H]1O`, for which the pKi in assay [6] was 5.43.
Consider `O=C(O)c1cnn(-c2nc(NC34CCC(CC3)C4)c3ncn([C@@H]4O[C@H](CO)[C@@H](O)[C@H]4O)c3n2)c1`, for which the pKi in assay [1] is less than 5.30; in assay [2] it was less than 5.30; in assay [3] it was less than 5.22. Besides, the Ratio Ki in assay [4] was greater than 5000.
Take `CCNC(=O)c1cnn(-c2nc(NC3CCCC3)c3ncn([C@@H]4O[C@H](CO)[C@@H](O)[C@H]4O)c3n2)c1`: the values for the pKi in assay [1], in assay [2] and in assay [3] were 7.70, less than 5.30 and less than 5.22, respectively. Moreover, the Ratio Ki in assay [4] stood at 20.
In the case of `CNC(=O)c1cnn(-c2nc(NC3CCCCC3)c3ncn([C@@H]4O[C@H](CO)[C@@H](O)[C@H]4O)c3n2)c1`, the negative-log Ki (pKi) is 6.80 in assay [1], less than 5.30 in assay [2] and less than 5.22 in assay [3]. For the same molecule, in assay [4], the Ratio Ki was 19.
In the case of `CCOC(=O)c1cnn(-c2nc(NC3CCCC3)c3ncn([C@@H]4O[C@H](CO)[C@@H](O)[C@H]4O)c3n2)c1`, the values for the pKi in assay [1], in assay [2] and in assay [3] were 7.72, less than 5.30 and less than 5.22, respectively. The Ratio Ki in assay [4] was determined as 21.
Regarding `O=C(O)c1cnn(-c2nc(NC3CCCC3)c3ncn([C@@H]4O[C@H](CO)[C@@H](O)[C@H]4O)c3n2)c1`, the pKi in assay [1] was 5.39; in assay [2] it was less than 5.30; in assay [3] it was less than 5.22. Besides, the Ratio Ki in assay [4] turned out to be 468. Also, the Intrinsic activity in assay [7] amounted to 100%.
